Assay results reported in ChEMBL document CHEMBL1138144 (J Med Chem, 2006).

How the values were obtained:
[1] = biological target: T1, Sodium-dependent dopamine transporter (Homo sapiens, UniProt Q01959); experiment: Displacement of [125I]RTI-55 from human DAT expressed in HEK293 cells; assay type: cell-based
In short: (§1)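 Membranes from HEK293 cells expressing hDAT or hSERT, grown to 80% confluence, lysed in 2 mM HEPES/1 mM EDTA, spun and resuspended in 0.32 M sucrose. About 10–15 µg protein preincubated 10 min with compound in Krebs-HEPES pH 7.4 (0.1% DMSO final). Filtered on GF/C. Non-specific binding: 5 µM mazindol (DAT) or 5 µM imipramine (SERT). Duplicates, 2–3 experiments, IC50 converted to Ki by Cheng-Prusoff.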

[2] = biological target: T1, Sodium-dependent dopamine transporter; experiment: Inhibition of [3H] dopamine uptake into human DAT expressed in HEK293 cells; assay type: functional, cell-based
In short: (§2)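 Confluent HEK293 cells expressing hDAT or hSERT, scraped into Krebs-HEPES. Preincubated 10 min at 25°C with compound (0.1% DMSO final). Uptake started with [3H]dopamine or [3H]serotonin (20 nM final) and stopped after 10 min by filtration on PEI-soaked GF/C filters. Non-specific uptake: 5 µM mazindol (DAT) or 5 µM imipramine (SERT). IC50 from triplicate 6-concentration curves, 2–3 independent determinations.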

[3] = biological target: T2, Sodium-dependent serotonin transporter (Homo sapiens, UniProt P31645); experiment: Displacement of [125I]RTI-55 from human SERT expressed in HEK293 cells; assay type: cell-based; in short: as §1
T2 sequence (P31645 whole entry): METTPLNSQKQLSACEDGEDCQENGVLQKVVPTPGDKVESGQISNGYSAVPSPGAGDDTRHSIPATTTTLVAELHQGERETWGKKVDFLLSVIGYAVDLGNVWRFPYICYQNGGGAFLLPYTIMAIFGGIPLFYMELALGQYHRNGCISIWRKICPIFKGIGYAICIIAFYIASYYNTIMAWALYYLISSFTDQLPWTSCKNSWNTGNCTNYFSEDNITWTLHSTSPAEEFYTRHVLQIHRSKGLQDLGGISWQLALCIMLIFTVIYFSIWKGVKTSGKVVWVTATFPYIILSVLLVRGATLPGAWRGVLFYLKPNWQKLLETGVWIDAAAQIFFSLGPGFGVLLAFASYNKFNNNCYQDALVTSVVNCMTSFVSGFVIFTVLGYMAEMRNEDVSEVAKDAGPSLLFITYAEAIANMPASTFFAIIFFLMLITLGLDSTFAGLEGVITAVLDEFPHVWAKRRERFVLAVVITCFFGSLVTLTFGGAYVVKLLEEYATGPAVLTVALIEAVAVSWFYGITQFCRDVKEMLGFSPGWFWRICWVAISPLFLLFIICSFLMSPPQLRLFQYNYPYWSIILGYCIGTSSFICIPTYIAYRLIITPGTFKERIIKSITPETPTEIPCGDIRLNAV

[4] = biological target: T2, Sodium-dependent serotonin transporter; experiment: Inhibition of [3H] serotonin uptake into human SERT expressed in HEK293 cells; assay type: functional, cell-based; in short: as §2
[5] = biological target: T3, Sodium-dependent noradrenaline transporter (Homo sapiens, UniProt P23975); experiment: Displacement of [125I]RTI-55 from human NET expressed in HEK293 cells; assay type: cell-based
T3 sequence (P23975 whole entry): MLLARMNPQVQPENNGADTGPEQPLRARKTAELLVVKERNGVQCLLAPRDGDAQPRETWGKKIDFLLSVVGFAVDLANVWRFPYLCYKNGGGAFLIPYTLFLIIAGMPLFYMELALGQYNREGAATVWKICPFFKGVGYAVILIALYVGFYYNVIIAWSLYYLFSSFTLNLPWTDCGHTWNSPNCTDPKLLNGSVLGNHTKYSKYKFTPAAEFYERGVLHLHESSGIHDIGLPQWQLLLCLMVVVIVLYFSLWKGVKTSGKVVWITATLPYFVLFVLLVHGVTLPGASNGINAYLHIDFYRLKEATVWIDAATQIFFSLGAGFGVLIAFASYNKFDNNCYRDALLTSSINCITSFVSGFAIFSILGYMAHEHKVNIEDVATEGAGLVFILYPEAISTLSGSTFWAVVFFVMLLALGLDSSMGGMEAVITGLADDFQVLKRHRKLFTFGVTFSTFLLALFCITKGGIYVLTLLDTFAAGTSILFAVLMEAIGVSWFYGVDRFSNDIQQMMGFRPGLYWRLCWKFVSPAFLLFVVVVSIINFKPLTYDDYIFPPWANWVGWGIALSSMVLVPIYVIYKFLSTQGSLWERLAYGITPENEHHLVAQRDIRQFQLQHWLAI

[6] = biological target: T3, Sodium-dependent noradrenaline transporter; experiment: Inhibition of [3H] norepinephrine uptake into human NET expressed in HEK293 cells; assay type: functional, cell-based
[7] = biological target: T4, 5-hydroxytryptamine receptor 1A (Homo sapiens, UniProt P08908); experiment: Inhibitory activity against 5HT1A
T4 sequence (P08908 whole entry): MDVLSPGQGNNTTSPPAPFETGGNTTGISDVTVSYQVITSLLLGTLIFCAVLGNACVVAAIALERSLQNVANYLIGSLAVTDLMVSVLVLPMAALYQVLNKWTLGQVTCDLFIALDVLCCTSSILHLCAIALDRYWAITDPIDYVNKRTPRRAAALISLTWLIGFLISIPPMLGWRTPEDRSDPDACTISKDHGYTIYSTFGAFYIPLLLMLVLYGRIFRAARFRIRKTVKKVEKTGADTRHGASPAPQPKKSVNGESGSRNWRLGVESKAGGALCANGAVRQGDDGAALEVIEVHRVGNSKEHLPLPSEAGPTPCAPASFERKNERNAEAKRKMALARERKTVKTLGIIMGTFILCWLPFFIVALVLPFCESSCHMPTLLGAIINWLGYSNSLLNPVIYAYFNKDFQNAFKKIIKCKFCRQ

[8] = biological target: 5-hydroxytryptamine receptor 1B (Homo sapiens, UniProt P28222); experiment: Inhibitory activity against 5HT1B
5-hydroxytryptamine receptor 1B, sequence (P28222 whole entry): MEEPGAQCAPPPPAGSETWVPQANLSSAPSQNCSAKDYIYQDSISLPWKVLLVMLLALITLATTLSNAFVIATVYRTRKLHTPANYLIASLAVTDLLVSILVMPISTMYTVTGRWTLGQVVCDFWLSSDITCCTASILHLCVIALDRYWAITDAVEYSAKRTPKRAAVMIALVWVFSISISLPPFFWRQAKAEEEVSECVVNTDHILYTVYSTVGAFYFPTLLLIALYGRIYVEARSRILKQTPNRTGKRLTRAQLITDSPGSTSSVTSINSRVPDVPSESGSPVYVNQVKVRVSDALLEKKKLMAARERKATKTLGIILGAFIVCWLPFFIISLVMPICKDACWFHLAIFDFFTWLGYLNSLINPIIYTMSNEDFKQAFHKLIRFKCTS

[9] = biological target: T5, 5-hydroxytryptamine receptor 2C (Homo sapiens, UniProt P28335); experiment: Inhibitory activity against 5HT1C
T5 sequence (P28335 whole entry): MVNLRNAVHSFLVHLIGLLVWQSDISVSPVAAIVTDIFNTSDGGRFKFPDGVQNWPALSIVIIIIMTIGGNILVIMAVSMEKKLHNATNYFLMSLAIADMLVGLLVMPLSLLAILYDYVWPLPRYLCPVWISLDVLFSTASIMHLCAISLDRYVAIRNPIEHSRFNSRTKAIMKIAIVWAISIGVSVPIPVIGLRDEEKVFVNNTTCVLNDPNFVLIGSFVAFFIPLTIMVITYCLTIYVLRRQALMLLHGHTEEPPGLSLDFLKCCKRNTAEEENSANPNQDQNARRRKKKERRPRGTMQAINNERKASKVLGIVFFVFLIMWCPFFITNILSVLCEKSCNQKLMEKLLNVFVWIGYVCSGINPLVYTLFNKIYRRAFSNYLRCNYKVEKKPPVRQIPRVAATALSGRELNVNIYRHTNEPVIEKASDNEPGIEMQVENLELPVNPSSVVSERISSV

[10] = biological target: D(1A) dopamine receptor (Homo sapiens, UniProt P21728); experiment: Inhibitory activity against dopamine D1
D(1A) dopamine receptor, sequence (P21728 whole entry): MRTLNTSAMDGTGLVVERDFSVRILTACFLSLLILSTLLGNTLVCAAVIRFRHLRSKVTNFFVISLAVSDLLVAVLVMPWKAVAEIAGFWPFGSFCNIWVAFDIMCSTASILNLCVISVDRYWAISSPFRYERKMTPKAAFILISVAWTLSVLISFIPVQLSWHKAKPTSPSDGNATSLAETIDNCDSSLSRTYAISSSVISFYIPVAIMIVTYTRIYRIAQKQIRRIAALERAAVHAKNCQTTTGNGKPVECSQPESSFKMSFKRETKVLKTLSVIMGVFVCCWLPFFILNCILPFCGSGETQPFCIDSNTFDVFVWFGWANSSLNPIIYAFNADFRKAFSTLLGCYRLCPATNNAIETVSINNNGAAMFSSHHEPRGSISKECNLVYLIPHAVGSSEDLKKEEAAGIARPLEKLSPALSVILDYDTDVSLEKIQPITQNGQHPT

[11] = biological target: D(2) dopamine receptor (Homo sapiens, UniProt P14416); experiment: Inhibitory activity against dopamine D2
D(2) dopamine receptor, sequence (P14416 whole entry): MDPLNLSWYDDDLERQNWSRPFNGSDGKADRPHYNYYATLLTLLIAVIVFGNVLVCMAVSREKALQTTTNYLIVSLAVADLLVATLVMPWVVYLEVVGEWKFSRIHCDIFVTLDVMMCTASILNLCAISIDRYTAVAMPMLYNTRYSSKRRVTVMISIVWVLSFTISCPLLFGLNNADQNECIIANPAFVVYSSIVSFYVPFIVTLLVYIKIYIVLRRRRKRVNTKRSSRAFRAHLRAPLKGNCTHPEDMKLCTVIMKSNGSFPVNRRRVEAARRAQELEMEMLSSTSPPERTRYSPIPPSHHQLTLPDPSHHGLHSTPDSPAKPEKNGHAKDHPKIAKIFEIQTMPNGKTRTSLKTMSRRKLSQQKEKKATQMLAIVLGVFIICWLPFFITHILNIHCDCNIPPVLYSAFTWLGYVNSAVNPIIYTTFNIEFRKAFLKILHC

[12] = biological target: D(3) dopamine receptor (Homo sapiens, UniProt P35462); experiment: Inhibitory activity against dopamine D3
D(3) dopamine receptor, sequence (P35462 whole entry): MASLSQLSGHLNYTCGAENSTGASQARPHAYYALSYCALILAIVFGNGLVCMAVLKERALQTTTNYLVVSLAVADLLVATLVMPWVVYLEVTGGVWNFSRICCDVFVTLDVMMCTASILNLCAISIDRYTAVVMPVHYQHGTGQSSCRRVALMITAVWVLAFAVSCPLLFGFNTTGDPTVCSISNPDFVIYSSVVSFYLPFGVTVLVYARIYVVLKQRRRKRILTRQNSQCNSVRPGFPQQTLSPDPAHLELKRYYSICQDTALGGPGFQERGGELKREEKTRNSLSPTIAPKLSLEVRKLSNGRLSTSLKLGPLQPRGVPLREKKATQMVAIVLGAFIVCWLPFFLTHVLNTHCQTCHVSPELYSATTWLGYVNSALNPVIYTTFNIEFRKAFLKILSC

T1 sequence (Q01959 whole entry): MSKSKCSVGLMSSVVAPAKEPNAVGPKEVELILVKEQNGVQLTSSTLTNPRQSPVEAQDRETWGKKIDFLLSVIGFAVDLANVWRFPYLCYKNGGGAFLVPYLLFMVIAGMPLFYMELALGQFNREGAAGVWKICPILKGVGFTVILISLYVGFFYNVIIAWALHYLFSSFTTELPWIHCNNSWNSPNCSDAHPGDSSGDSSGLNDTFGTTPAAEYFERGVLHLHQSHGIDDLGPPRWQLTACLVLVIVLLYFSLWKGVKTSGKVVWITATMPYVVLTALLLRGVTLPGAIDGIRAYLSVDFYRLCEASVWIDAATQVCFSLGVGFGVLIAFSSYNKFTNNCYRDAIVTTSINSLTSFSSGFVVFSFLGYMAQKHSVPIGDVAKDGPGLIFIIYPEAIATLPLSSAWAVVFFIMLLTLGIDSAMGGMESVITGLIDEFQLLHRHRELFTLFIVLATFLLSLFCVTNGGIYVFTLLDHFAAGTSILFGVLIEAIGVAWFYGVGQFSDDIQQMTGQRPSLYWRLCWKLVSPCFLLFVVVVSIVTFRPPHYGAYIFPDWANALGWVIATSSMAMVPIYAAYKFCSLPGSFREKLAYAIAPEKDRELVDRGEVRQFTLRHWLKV

SMILES | Ki [1] [µM] | IC50 [2] [µM] | Ki [3] [µM] | IC50 [4] [µM] | Ki [5] [µM] | IC50 [6] [µM] | IC50 [7] [µM] | IC50 [8] [µM] | IC50 [9] [µM] | IC50 [10] [µM] | IC50 [11] [µM] | IC50 [12] [µM]
CCCC(C(=O)c1ccc(Br)cc1)N1CCCC1 (stereo unspecified) | 0.051 | 0.0395 | 0.83 | 1.05 | 0.386 | 0.083 | > 10 | > 10 | > 10 | > 10 | > 10 | > 10
CCCC(C(=O)c1ccc(CO)cc1)N1CCCC1 (stereo unspecified) | 0.0487 | 0.0443 | > 10 |  | 0.15 | 0.0124 |  |  |  |  |  | 
CCCC(C(=O)c1ccc(-c2cccn2C)cc1)N1CCCC1 (stereo unspecified) | 3.85 | 5.4 | > 10 |  | > 10 |  |  |  |  |  |  | 
CCCC(C(=O)c1ccc(I)cc1)N1CCCC1 (stereo unspecified) | 0.0814 | 0.032 | 0.301 | 0.197 | 0.31 | 0.0465 |  |  |  |  |  | 
CCCC(C(=O)c1ccc(NC(C)=O)cc1)N1CCCC1 (stereo unspecified) | 0.0302 | 0.0679 | > 10 |  | 4 | 0.317 | > 10 | > 10 | > 10 | > 10 | > 10 | > 10
CCCC(C(=O)c1ccc(C#N)cc1)N1CCCC1 (stereo unspecified) | 5.9 | 1 | > 10 |  | > 10 |  |  |  |  |  |  | 
CCCC(C(=O)c1cccc(C)c1)N1CCCC1 (stereo unspecified) | 0.051 | 0.0629 | 5.9 |  | 0.216 | 0.0094 | > 10 | > 10 | > 10 | > 10 | > 10 | > 10
CCCC(C(O)c1ccc(C)cc1)N1CCCC1 (mixture of isomers) | > 10 |  | > 10 |  | > 10 |  |  |  |  |  |  | 
CCC[C@H](C(=O)c1ccc(C)cc1)N1CCCC1 |  | 1.79 | > 10 |  | > 10 |  |  |  |  |  |  | 
CCCC(C(=O)c1ccc2ccccc2c1)N1CCCC1 (stereo unspecified) | 0.0201 | 0.04 | 0.0331 | 0.046 | 0.136 | 0.0117 | > 10 | > 10 | > 10 | > 10 | > 10 | > 10
CCCC(C(=O)c1ccc(Cl)c(Cl)c1)N1CCCC1 (stereo unspecified) | 0.0115 | 0.043 | 0.199 | 0.6 | 0.0378 | 0.021 |  |  |  |  |  | 
CCCC(C(=O)c1ccc(F)cc1)N1CCCC1 (stereo unspecified) | 0.082 | 0.185 | > 10 |  | 0.83 | 0.171 |  |  |  |  |  | 
CCC[C@@H](C(=O)c1ccc(C)cc1)N1CCCC1 | 0.0181 | 0.0163 | 2.22 | 1.07 | 0.109 | 0.0113 | > 10 | > 10 | > 10 | > 10 | > 10 | > 10
C#CCC(C(=O)c1ccc(C)cc1)N1CCCC1 (stereo unspecified) | 2.31 | 0.231 | > 10 |  | 4.1 | 0.35 |  |  |  |  |  | 
CCCC(C(=O)c1ccc(-c2ccco2)cc1)N1CCCC1 (stereo unspecified) | 0.105 | 0.122 | 3.33 | 2.18 | 0.095 | 0.093 |  |  |  |  |  | 
CCC(CC(=O)c1ccc(C)cc1)N1CCCC1 (stereo unspecified) | > 10 |  | > 10 |  | > 10 |  | > 10 | > 10 | > 10 | > 10 | > 10 | > 10
C=CCC(C(=O)c1ccc(C)cc1)N1CCCC1 (stereo unspecified) | 0.0905 | 0.055 | > 10 |  | 1.4 | 0.088 |  |  |  |  |  | 
CCCC(C(=O)c1ccccc1)N1CCCC1 (stereo unspecified) | 0.0337 | 0.0523 | > 10 |  | 0.199 | 0.056 |  |  |  |  |  | 

SMILES | Ki [1] [µM] | IC50 [2] [µM] | Ki [3] [µM] | IC50 [4] [µM] | Ki [5] [µM] | IC50 [6] [µM] | IC50 [7] [µM] | IC50 [8] [µM] | IC50 [9] [µM] | IC50 [10] [µM] | IC50 [11] [µM] | IC50 [12] [µM]
CCCC(C(=O)c1ccc(C(F)(F)F)cc1)N1CCCC1 (stereo unspecified) | > 10 |  | 0.959 | 1.03 | > 10 |  | > 10 | > 10 | > 10 | > 10 | > 10 | > 10
CCCC(C(=O)c1ccc(Cl)c(Cl)c1)N1CCCCC1 (stereo unspecified) | 0.144 | 0.666 | 2.46 | > 10 | 2.35 | 0.8 |  |  |  |  |  | 
CCCC(C(=O)c1cccc(I)c1)N1CCCC1 (stereo unspecified) | 0.109 | 0.052 | 1.4 | 1.07 | 0.67 | 0.081 |  |  |  |  |  | 
CCCC(C(=O)c1ccc(O)c(O)c1)N1CCCC1 (stereo unspecified) | 0.084 | 0.042 | > 10 |  | 0.219 | 0.0076 |  |  |  |  |  | 
CCCC(C(=O)c1ccc(C(=O)OC)cc1)N1CCCC1 (stereo unspecified) | 0.36 | 0.154 | 3.65 | 2.35 | 1.14 |  |  |  |  |  |  | 
CCCC(C(=O)c1ccc(C)cc1)N1CCCC1 (stereo unspecified) [PYROVALERONE] | 0.0214 | 0.052 | 3.77 | 2.78 | 0.195 | 0.0283 |  |  |  |  |  | 
Cc1ccc(C(=O)C(CC(C)C)N2CCCC2)cc1 (stereo unspecified) | 0.0137 | 0.0059 | 2.87 | 2.04 | 0.259 | 0.018 |  |  |  |  |  | 
CCCC(CN1CCCC1)C(=O)c1ccc(Cl)c(Cl)c1 (stereo unspecified) | 1.53 | 2.9 | 0.63 | 0.71 | > 10 |  |  |  |  |  |  | 
C=CCC(C(=O)c1ccc(Cl)c(Cl)c1)N1CCCC1 (stereo unspecified) | 0.0399 | 0.0183 | 1.06 | 0.44 | 0.509 | 0.0249 |  |  |  |  |  | 
CCCCNC(CCC)C(=O)c1ccc(Cl)c(Cl)c1 (stereo unspecified) | 0.52 | 1.19 | 5.08 | > 10 | 4.2 | 2.52 |  |  |  |  |  | 
CCC(C(=O)c1ccc(Cl)c(Cl)c1)N1CCCC1 (stereo unspecified) |  |  | 0.81 | 0.441 | 0.262 | 0.0185 |  |  |  |  |  | 
CCCC(C(=O)c1ccc([N+](=O)[O-])cc1)N1CCCC1 (stereo unspecified) | 0.266 | 1.11 | 2.46 | 1.11 | 2.69 | 0.531 |  |  |  |  |  | 
CCCC(C(=O)c1ccc(O)cc1)N1CCCC1 (stereo unspecified) | 0.125 | 0.0497 | > 10 |  | 1.29 | 0.0867 | > 10 | > 10 | > 10 | > 10 | > 10 | > 10
CCCC(CN1CCCC1)C(=O)c1ccc(C)cc1 (stereo unspecified) | > 10 |  | 4.1 | 4.8 | > 10 |  |  |  |  |  |  | 
CCC(CC(=O)c1ccc(Cl)c(Cl)c1)N1CCCC1 (stereo unspecified) | 8.44 | > 10 | 3.9 | 1.78 | > 10 |  | > 10 | > 10 | > 10 | > 10 | > 10 | > 10
CC#Cc1ccc(C(=O)C(CCC)N2CCCC2)cc1 (stereo unspecified) | 0.061 | 0.0118 | 6.7 | 3.3 | 0.0698 | 0.0193 |  |  |  |  |  | 
CCCC(C(=O)c1ccc(OC)c(OC)c1)N1CCCC1 (stereo unspecified) | > 10 |  | 7.46 | 1.54 | > 10 |  |  |  |  |  |  | 
